According to ChEMBL document CHEMBL3085659, “Synthesis, antiproliferative and apoptosis-inducing activity of thiazolo[5,4-d]pyrimidines” (Eur J Med Chem, 2013):
Each block holds one compound with its values, some of them ahead of it. Calls of active or inactive are those of the source. The calls are words filed in the database; no cut-off is given here.

What was measured:
A-431 = experiment: Antiproliferative activity against human A431 cells assessed as growth inhibition at 10 uM after 48 hrs by SRB assay; format: functional; conditions: A-431, 48 h, read-out: GI
[1] = Antiproliferative activity against human MIAPaCa2 cells assessed as growth inhibition at 10 uM after 48 hrs by SRB assay; format: functional; conditions: MIA PaCa-2, 48 h, read-out: GI
T98G = experiment: Antiproliferative activity against human T98G cells assessed as growth inhibition at 10 uM after 48 hrs by SRB assay; format: functional; conditions: read-out: GI
T47D [2] = experiment: Antiproliferative activity against human T47D cells assessed as growth inhibition at 10 uM after 48 hrs by SRB assay; format: functional; conditions: read-out: GI
PC-3 [3] = experiment: Antiproliferative activity against human PC3 cells assessed as growth inhibition at 10 uM after 48 hrs by SRB assay; format: functional; conditions: PC-3, 48 h, read-out: GI
[4] = Antiproliferative activity against human NCI-H322 cells assessed as growth inhibition at 10 uM after 48 hrs by SRB assay; format: functional; conditions: NCI-H322, 48 h, read-out: GI
A549 [5] = experiment: Antiproliferative activity against human A549 cells assessed as growth inhibition at 10 uM after 48 hrs by SRB assay; format: functional; conditions: A549, 48 h, read-out: GI
HL-60 [6] = experiment: Antiproliferative activity against human HL60 cells assessed as growth inhibition at 10 uM after 48 hrs by SRB assay; format: functional; conditions: HL-60, 48 h, read-out: GI
HL-60 [7] = experiment: Induction of apoptosis in human HL60 cells assessed as reduction of procaspase-3 expression after 24 hrs by Western blot analysis; format: functional, cell-based
Method in brief: (§1)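 Cells treated 24 h (HL-60 at 5, 20, 30 µM; A549 at 1, 3, 10 µM); RIPA lysates, 70 µg protein resolved by SDS-PAGE, transferred to PVDF, blocked in 5% milk, probed for PARP-1 and procaspase-3 with HRP secondaries, ECL detection.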

HL-60 [8] = experiment: Induction of apoptosis in human HL60 cells assessed as loss of mitochondrial potential at 30 uM after 24 hrs using rhodamine-123 staining by flow cytometric analysis (reference value: 2%); format: functional
HL-60 [9] = experiment: Induction of apoptosis in human HL60 cells assessed as morphological changes at 5 to 30 uM after 24 hrs using DAPI staining by fluorescence microscopic analysis; format: functional, cell-based
Method in brief: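 HL-60 treated 24 h at indicated concentrations, then methanol-fixed, DAPI-stained and examined by fluorescence microscopy for cellular and nuclear apoptotic morphology, following the A549 protocol.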

HL-60 [10] = experiment: Antiproliferative activity against human HL60 cells after 48 hrs by SRB assay; format: functional, cell-based; conditions: HL-60, 48 h
HL-60 [11] = experiment: Induction of apoptosis in human HL60 cells at 20 uM after 24 hrs using propidium iodide staining by flow cytometry (reference value: 5%); format: functional
HL-60 [12] = experiment: Cell cycle arrest in human HL60 cells assessed as accumulation at G1 phase at 30 uM after 24 hrs using propidium iodide staining by flow cytometry (reference value: 40%); format: functional
HL-60 [13] = experiment: Cell cycle arrest in human HL60 cells assessed as accumulation at S phase at 5 uM after 24 hrs using propidium iodide staining by flow cytometry (reference value: 50%); format: functional
HL-60 [14] = experiment: Cell cycle arrest in human HL60 cells assessed as accumulation at G2 phase at 5 uM after 24 hrs using propidium iodide staining by flow cytometry (reference value: 10%); format: functional
HL-60 [15] = experiment: Cell cycle arrest in human HL60 cells assessed as accumulation at G1 phase at 20 uM after 24 hrs using propidium iodide staining by flow cytometry (reference value: 40%); format: functional
HL-60 [16] = experiment: Cell cycle arrest in human HL60 cells assessed as accumulation at S phase at 20 uM after 24 hrs using propidium iodide staining by flow cytometry (reference value: 50%); format: functional
HL-60 [17] = experiment: Induction of apoptosis in human HL60 cells assessed as loss of mitochondrial potential at 20 uM after 24 hrs using rhodamine-123 staining by flow cytometric analysis (reference value: 2%); format: functional
HL-60 [18] = experiment: Induction of apoptosis in human HL60 cells at 30 uM after 24 hrs using propidium iodide staining by flow cytometry (reference value: 5%); format: functional
HL-60 [19] = experiment: Cell cycle arrest in human HL60 cells assessed as accumulation at G2 phase at 20 uM after 24 hrs using propidium iodide staining by flow cytometry (reference value: 10%); format: functional
HL-60 [20] = experiment: Cell cycle arrest in human HL60 cells assessed as accumulation at G1 phase at 5 uM after 24 hrs using propidium iodide staining by flow cytometry (reference value: 40%); format: functional
PC-3 [21] = experiment: Antiproliferative activity against human PC3 cells after 48 hrs by SRB assay; format: functional, cell-based; conditions: PC-3, 48 h
[22] = Antiproliferative activity against human MIAPaCa2 cells after 48 hrs by SRB assay; format: functional, cell-based; conditions: MIA PaCa-2, 48 h
A549 [23] = experiment: Antiproliferative activity against human A549 cells after 48 hrs by SRB assay; format: functional, cell-based; conditions: A549, 48 h
T47D [24] = experiment: Antiproliferative activity against human T47D cells after 48 hrs by SRB assay; format: functional, cell-based
HL-60 [25] = experiment: Induction of apoptosis in human HL60 cells at 5 uM after 24 hrs using propidium iodide staining by flow cytometry (reference value: 5%); format: functional
HL-60 [26] = experiment: Cell cycle arrest in human HL60 cells assessed as accumulation at G2 phase at 30 uM after 24 hrs using propidium iodide staining by flow cytometry (reference value: 10%); format: functional
HL-60 [27] = experiment: Induction of apoptosis in human HL60 cells assessed as loss of mitochondrial potential at 5 uM after 24 hrs using rhodamine-123 staining by flow cytometric analysis (reference value: 2%); format: functional
HL-60 [28] = experiment: Cell cycle arrest in human HL60 cells assessed as accumulation at S phase at 30 uM after 24 hrs using propidium iodide staining by flow cytometry (reference value: 50%); format: functional
HL-60 [29] = experiment: Induction of apoptosis in human HL60 cells assessed as cleavage of PARP1 after 24 hrs by Western blot analysis; format: functional, cell-based; method in brief: as §1

Structure (SMILES): CN1CCN(c2ncnc3sc(Nc4ccccc4)nc23)CC1
inhibition of growth at 10 µM (A-431): 19%
inhibition of growth at 10 µM [1]: 10%
inhibition of growth at 10 µM (T98G): 36%
inhibition of growth at 10 µM (T47D [2]): 13%
inhibition of growth at 10 µM (PC-3 [3]): 29%
inhibition of growth at 10 µM [4]: 39%
inhibition of growth at 10 µM (A549 [5]): 19%
inhibition of growth at 10 µM (HL-60 [6]): 12%

Structure (SMILES): Clc1ccc(Nc2nc3c(N4CCCC4)ncnc3s2)cc1
inhibition of growth at 10 µM (A-431): 17%
inhibition of growth at 10 µM [1]: 37%
inhibition of growth at 10 µM (T98G): 6%
inhibition of growth at 10 µM (T47D [2]): 38%
inhibition of growth at 10 µM (PC-3 [3]): 31%
inhibition of growth at 10 µM [4]: 27%
inhibition of growth at 10 µM (A549 [5]): 26%
inhibition of growth at 10 µM (HL-60 [6]): 41%

Structure (SMILES): c1ccc(Nc2nc3c(N4CCC(N5CCCCC5)CC4)ncnc3s2)cc1
inhibition of growth at 10 µM (A-431): 10%
inhibition of growth at 10 µM [1]: 23%
inhibition of growth at 10 µM (T98G): 13%
inhibition of growth at 10 µM (T47D [2]): 21%
inhibition of growth at 10 µM (PC-3 [3]): 34%
inhibition of growth at 10 µM [4]: 30%
inhibition of growth at 10 µM (A549 [5]): 19%
inhibition of growth at 10 µM (HL-60 [6]): 39%

Structure (SMILES): CCN1CCN(c2ncnc3sc(Nc4ccccc4)nc23)CC1
inhibition of growth at 10 µM (A-431): 0%
inhibition of growth at 10 µM [1]: 9%
inhibition of growth at 10 µM (T98G): 19%
inhibition of growth at 10 µM (T47D [2]): 29%
inhibition of growth at 10 µM (PC-3 [3]): 19%
inhibition of growth at 10 µM [4]: 27%
inhibition of growth at 10 µM (A549 [5]): 25%
inhibition of growth at 10 µM (HL-60 [6]): 24%

Structure (SMILES): CCN(CC)c1ncnc2sc(Nc3ccccc3)nc12
inhibition of growth at 10 µM (A-431): 12%
inhibition of growth at 10 µM [1]: 9%
inhibition of growth at 10 µM (T98G): 49%
inhibition of growth at 10 µM (T47D [2]): 27%
inhibition of growth at 10 µM (PC-3 [3]): 19%
inhibition of growth at 10 µM [4]: 39%
inhibition of growth at 10 µM (A549 [5]): 48%
inhibition of growth at 10 µM (HL-60 [6]): 31%

IC50 (HL-60 [10]): 8 µM
IC50 (PC-3 [21]): 17 µM
IC50 (A549 [23]): 13 µM
IC50 (T47D [24]): 59 µM
Structure (SMILES): c1ccc(Nc2nc3c(N4CCOCC4)ncnc3s2)cc1
inhibition of growth at 10 µM (A-431): 4%
Activity (HL-60 [7]): Dose-dependent effect
Activity (HL-60 [8]): 26%
inhibition of growth at 10 µM [1]: 12%
Activity (HL-60 [9]): Active
Activity (HL-60 [11]): 12%
Activity (HL-60 [12]): 41%
inhibition of growth at 10 µM (T98G): 26%
Activity (HL-60 [13]): 45%
Activity (HL-60 [14]): 12%
Activity (HL-60 [15]): 51%
Activity (HL-60 [16]): 42%
Activity (HL-60 [17]): 16%
inhibition of growth at 10 µM (T47D [2]): 12%
Activity (HL-60 [18]): 24%
Activity (HL-60 [19]): 7%
Activity (HL-60 [20]): 43%
inhibition of growth at 10 µM (PC-3 [3]): 45%
IC50 [22]: 54 µM
inhibition of growth at 10 µM [4]: 7%
inhibition of growth at 10 µM (A549 [5]): 38%
Activity (HL-60 [25]): 9%
Activity (HL-60 [26]): 5%
inhibition of growth at 10 µM (HL-60 [6]): 59%
Activity (HL-60 [27]): 9%
Activity (HL-60 [28]): 54%
Activity (HL-60 [29]): Dose-dependent effect

Structure (SMILES): O=C(Nc1nc2c(Cl)ncnc2s1)c1ccccc1
inhibition of growth at 10 µM (A-431): 0%
inhibition of growth at 10 µM [1]: 15%
inhibition of growth at 10 µM (T98G): 23%
inhibition of growth at 10 µM (T47D [2]): 32%
inhibition of growth at 10 µM (PC-3 [3]): 21%
inhibition of growth at 10 µM [4]: 37%
inhibition of growth at 10 µM (A549 [5]): 29%
inhibition of growth at 10 µM (HL-60 [6]): 21%

Structure (SMILES): Clc1ccc(Nc2nc3c(Cl)ncnc3s2)cc1
inhibition of growth at 10 µM (A-431): 0%
inhibition of growth at 10 µM [1]: 10%
inhibition of growth at 10 µM (T98G): 0%
inhibition of growth at 10 µM (T47D [2]): 9%
inhibition of growth at 10 µM (PC-3 [3]): 18%
inhibition of growth at 10 µM [4]: 47%
inhibition of growth at 10 µM (A549 [5]): 46%
inhibition of growth at 10 µM (HL-60 [6]): 18%

Structure (SMILES): c1ccc(Nc2nc3c(N4CCNCC4)ncnc3s2)cc1
inhibition of growth at 10 µM (A-431): 18%
inhibition of growth at 10 µM [1]: 30%
inhibition of growth at 10 µM (T98G): 12%
inhibition of growth at 10 µM (T47D [2]): 21%
inhibition of growth at 10 µM (PC-3 [3]): 35%
inhibition of growth at 10 µM [4]: 35%
inhibition of growth at 10 µM (A549 [5]): 19%
inhibition of growth at 10 µM (HL-60 [6]): 39%
